# Assay results as given in ChEMBL document CHEMBL1131138, “A novel class of orally active non-peptide bradykinin B2 receptor antagonists. 3. Discovering bioisosteres of the imidazo[1,2-a] pyridine moiety” (J Med Chem, 1998).
# How the values were obtained:
# B2 bradykinin receptor [1] = target: T1, B2 bradykinin receptor (Cavia porcellus, UniProt O70526); assay: Concentration required to inhibit specific binding of [ 3H]BK (0.06 nM) to Bradykinin receptor B2 in guinea pig ileum membrane preparations by 50%.; format: cell membranes
# T1 sequence (O70526 whole entry): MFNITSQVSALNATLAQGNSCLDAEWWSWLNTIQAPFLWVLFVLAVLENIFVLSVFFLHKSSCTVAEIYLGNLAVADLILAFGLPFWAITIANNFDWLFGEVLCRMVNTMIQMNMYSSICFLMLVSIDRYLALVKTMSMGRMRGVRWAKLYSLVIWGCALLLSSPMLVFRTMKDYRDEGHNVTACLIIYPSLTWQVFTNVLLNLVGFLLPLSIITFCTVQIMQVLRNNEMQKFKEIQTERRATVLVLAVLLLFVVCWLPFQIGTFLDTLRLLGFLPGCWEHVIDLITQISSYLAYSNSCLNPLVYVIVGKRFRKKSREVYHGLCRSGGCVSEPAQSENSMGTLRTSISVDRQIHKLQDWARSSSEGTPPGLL
# Method in brief: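 Ileal membranes from male Hartley guinea pigs (0.2 mg protein/mL) in TES buffer pH 6.8 with phenanthroline, bacitracin, DTT, captopril and BSA. Incubated with 0.06 nM [3H]BK plus compound for 60 min at room temperature, then filtered through GF/B and counted by scintillation.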
# Cavia porcellus [2] = assay: Compound tested in vivo for inhibition of Bradykinin induced Bronchoconstriction in anaesthetized guinea pig at 1 mg/kg, po; format: functional
# Method in brief: (§1)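 Male Hartley guinea pigs (470–750 g), fasted overnight, anesthetized with ip pentobarbital (30 mg/kg) and ventilated at 10 mL/kg, 60 breaths/min. Given alcuronium (0.5 mg/kg iv) and propranolol (10 mg/kg sc). BK 5 μg/kg iv, with bronchoconstriction read as peak pulmonary insufflation pressure (modified Konzett–Rössler).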
# B2 bradykinin receptor [3] = target: T2, B2 bradykinin receptor (Homo sapiens, UniProt P30411); assay: Inhibition specific binding of [3H]BK (1.0 nM) to human Bradykinin receptor B2 which was expressed in CHO (Chinese hamster ovary) cells by 50%.; format: cell-based
# T2 sequence (P30411 whole entry): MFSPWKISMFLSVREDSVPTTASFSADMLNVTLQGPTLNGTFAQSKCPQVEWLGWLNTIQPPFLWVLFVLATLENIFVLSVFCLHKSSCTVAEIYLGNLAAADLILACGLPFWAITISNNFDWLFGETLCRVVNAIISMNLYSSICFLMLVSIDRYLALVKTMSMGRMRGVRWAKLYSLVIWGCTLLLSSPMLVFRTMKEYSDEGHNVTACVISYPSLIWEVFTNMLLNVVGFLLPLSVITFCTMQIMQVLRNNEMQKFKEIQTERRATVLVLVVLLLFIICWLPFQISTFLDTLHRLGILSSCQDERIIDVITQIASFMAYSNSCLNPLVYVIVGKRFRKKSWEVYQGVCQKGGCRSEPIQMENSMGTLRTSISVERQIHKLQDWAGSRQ
# Method in brief: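 CHO (dhfr−) cells stably expressing human B2 receptor, seeded at 3.0 × 10^4 cells/well and cultured 1 day. Whole cells incubated with 1.0 nM [3H]BK plus compound for 2 h at 4 °C in HEPES/N-methyl-D-glucamine buffer pH 7.2 with bacitracin, enalaprilat and BSA. Washed, solubilized in SDS/NaOH and counted. Nonspecific binding with 1 μM BK; DMSO below 3%; three experiments.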
# B2 bradykinin receptor [4] = target: T2, B2 bradykinin receptor; assay: Concentration required to inhibit specific binding of [3H]BK (1.2 nM) to A-431 cells (human epidermoid carcinoma) which express Bradykinin receptor B2 by 50%.; format: cell-based
# Cavia porcellus [5] = assay: In vivo inhibition of Bradykinin induced Bronchoconstriction in anaesthetized guinea pig following 1 mg/kg p.o.; format: functional; settings: route oral; method in brief: as §1
# Cavia porcellus [6] = assay: Inhibition of Bradykinin induced Bronchoconstriction in anaesthetized guinea pig at 0.32mg/kg, po; format: functional; method in brief: as §1
IC50 (B2 bradykinin receptor [1]) [µM],IC50 (B2 bradykinin receptor [3]) [µM],IC50 (B2 bradykinin receptor [4]) [µM],SMILES,inhibition in vivo at 1 mg/kg (Cavia porcellus [2]) [%],inhibition in vivo at 1 mg/kg (Cavia porcellus [5]) [%],inhibition in vivo at 0.32 mg/kg (Cavia porcellus [6]) [%]
0.0016,0.0072,–,CNC(=O)c1ccc(/C=C/C(=O)NCC(=O)N(C)c2ccc(C)c(COc3cccc4c3nc(OC)n4C)c2C)cc1,59.7,–,–
0.38,1.1,0.86,CNC(=O)c1ccc(/C=C/C(=O)NCC(=O)N(C)c2ccc(Cl)c(COc3cccc4oc(C)nc34)c2Cl)cc1,–,–,–
> 10,> 10,> 10,CNC(=O)c1ccc(/C=C/C(=O)NCC(=O)N(C)c2ccc(Cl)c(COCc3cccc(C)n3)c2Cl)cc1,–,–,–
0.001,0.0052,0.0031,CNC(=O)c1ccc(/C=C/C(=O)NCC(=O)N(C)c2ccc(Cl)c(COc3cccc4ncc(C)nc34)c2Cl)cc1,–,–,–
0.00083,0.0022,–,CNC(=O)c1ccc(/C=C/C(=O)NCC(=O)N(C)c2ccc(Cl)c(COc3cccc4c3nc(OC)n4C)c2Cl)cc1,21.7,–,–
0.00051,0.0011,0.0013,CNC(=O)c1ccc(/C=C/C(=O)NCC(=O)N(C)c2ccc(Cl)c(COc3cccc4ccc(C)nc34)c2Cl)cc1,–,81.9,67.4
0.0091,0.067,0.043,CNC(=O)c1ccc(/C=C/C(=O)NCC(=O)N(C)c2ccc(Cl)c(COc3cccc4c3nc(C)n4C)c2Cl)cc1,–,–,–
0.0024,0.0025,–,CC(=O)Nc1ccc(/C=C/C(=O)NCC(=O)N(C)c2ccc(Cl)c(COc3cccc4ncc(C)nc34)c2Cl)cc1,28.6,–,–
0.0087,0.022,–,CCc1nc2c(OCc3c(Cl)ccc(N(C)C(=O)CNC(=O)/C=C/c4ccc(C(=O)NC)cc4)c3Cl)cccc2n1C,31.7,–,–
0.11,0.056,0.059,CNC(=O)c1ccc(/C=C/C(=O)NCC(=O)N(C)c2ccc(Cl)c(COc3cccc4cnc(C)nc34)c2Cl)cc1,–,–,–
> 10,–,> 10,CNC(=O)c1ccc(/C=C/C(=O)NCC(=O)N(C)c2ccc(Cl)c(COc3cccc4cnc(C)cc34)c2Cl)cc1,–,–,–
0.17,2.9,4.3,CNC(=O)c1ccc(/C=C/C(=O)NCC(=O)N(C)c2ccc(Cl)c(COc3cccc4nc(C)cnc34)c2Cl)cc1,–,–,–
> 10,–,> 10,CNC(=O)c1ccc(/C=C/C(=O)NCC(=O)N(C)c2ccc(Cl)c(COc3ccc4ccc(C)nc4c3)c2Cl)cc1,–,–,–
0.35,2,3.5,CNC(=O)c1ccc(/C=C/C(=O)NCC(=O)N(C)c2ccc(Cl)c(COc3cccnc3-n3c(C)ccc3C)c2Cl)cc1,–,–,–
